# Assay results collected from several papers.
# Target: Cyclin-dependent kinase-like 2 (CDKL2, Homo sapiens, UniProt Q92772)
# One construct used (Q92772 1-493): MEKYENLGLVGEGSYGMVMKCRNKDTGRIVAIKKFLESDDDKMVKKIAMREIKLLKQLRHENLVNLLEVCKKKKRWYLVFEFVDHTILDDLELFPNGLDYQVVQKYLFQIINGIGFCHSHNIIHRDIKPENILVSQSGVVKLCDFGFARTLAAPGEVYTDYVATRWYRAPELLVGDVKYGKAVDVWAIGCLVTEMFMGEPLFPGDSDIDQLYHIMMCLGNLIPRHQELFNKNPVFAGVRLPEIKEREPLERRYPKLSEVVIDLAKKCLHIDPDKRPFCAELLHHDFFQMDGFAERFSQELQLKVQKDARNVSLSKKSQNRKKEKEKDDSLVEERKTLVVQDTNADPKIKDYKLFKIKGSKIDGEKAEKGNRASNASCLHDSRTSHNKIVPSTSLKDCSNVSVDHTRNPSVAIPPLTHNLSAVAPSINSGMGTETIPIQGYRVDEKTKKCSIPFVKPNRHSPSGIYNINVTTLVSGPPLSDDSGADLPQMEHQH
SMILES,test,conditions,remaining binding [%]
CN(C)c1nccc(-c2cnn3ncccc23)n1,binding,1 µM,100
Cc1nc(Cc2cccc(C(F)(F)F)c2)sc1-c1ccc(C(N)=O)nc1,"binding, competition with immobilised ligand",1 µM,92
Cc1cnc(Nc2ccc(C(=O)N3CCC(N4CCCC4)CC3)cc2)nc1-c1cc2ccccc2s1,"binding, competition with immobilised ligand",1 µM,12
N[C@H]1CCN(c2nccc(-c3cnn4ncccc34)n2)C1,binding,1 µM,99
O=C(NCC1CCOCC1)c1n[nH]cc1NC(=O)c1c(F)cccc1F,"binding, competition with immobilised ligand",1 µM,93
c1cncc(-c2cccc(Nc3nccc(NC4CCCCC4)n3)c2)c1,"binding, competition with immobilised ligand",10 µM,64
O=C1CCc2cc(Nc3cc(OC4CCOCC4)c([N+](=O)[O-])cc3Cl)ccc2N1,"cell-free assay, competition with immobilised ligand",1 µM,92
C[C@H]1CCN(c2nccc(-c3cnn4ncccc34)n2)C1,binding,1 µM,100
COc1cnc(Nc2cccc(S(N)(=O)=O)c2)nc1N1CCN(c2ccccc2)C(=O)C1,"binding, competition with immobilised ligand",1 µM,98
CN(C)c1nccc(-c2cnc3ncccn23)n1,binding,1 µM,100
C=CC(=O)N1CCC(C(=O)NCC(=O)N2CCN(c3nc(-c4cnc(N)nc4C(F)F)nc(N4CCOCC4)n3)CC2)CC1,"binding, competition with immobilised ligand",1 µM,100
CN(CCCC(F)(F)F)c1nccc(-c2cnn3ncccc23)n1,binding,1 µM,100
FC(F)(F)Oc1cccc(-c2cnc3ccc(-c4ccncc4)nn23)c1,"cell-free assay, competition with immobilised ligand",5 µM,67
CN(c1ccnc(CNc2nc(Nc3ccc4c(c3)CC(=O)N4)ncc2C(F)(F)F)n1)S(C)(=O)=O,"cell-free assay, competition with immobilised ligand",1 µM,84
O=C(NCCCN1CCOCC1)c1ccc(Nc2ncc(Cl)c(-c3ccc(Cl)s3)n2)cc1,"binding, competition with immobilised ligand",1 µM,19
C[C@H](c1ccnc(Nc2nc3ccc(-c4cc(N(C)C)ncn4)cc3[nH]2)c1)N1CCN(C(=O)CC(F)(F)F)CC1,"binding, competition with immobilised ligand",0.1 µM,100
O=C(c1ccc(Nc2nccc(-c3cc4ccccc4s3)n2)cc1)N1CCC(N2CCCC2)CC1,"binding, competition with immobilised ligand",1 µM,8.8
COc1ccnn2ncc(-c3ccnc(N(C)C)n3)c12,binding,1 µM,91
Cc1nc(C2CCN(C(=O)c3ccc(OC(F)(F)F)cc3N)CC2)c2ncc(N3CCN(C)CC3)cc2n1,"cell-free assay, competition with immobilised ligand",1 µM,100
CC1CCCN1c1nccc(-c2cnn3ncccc23)n1 (stereo not shown),binding,1 µM,100
O=C(Nc1cccnn1)N1CC(C/C=C/c2cncc(Oc3ccc(C(F)(F)F)cn3)n2)C1,"cell-free assay, competition with immobilised ligand",1 µM,100
COc1ncc2cc3ccccc3nc2c1C#N,"binding, competition with immobilised ligand",5 µM,90
